The values that follow come from ChEMBL document CHEMBL1122137, “Antiinflammatory properties of 8-aryl-5-isopropyl-2H-1,3-dioxolo[4,5-g]quinazolin-6(5H)-ones and -thiones” (1982).

For orientation: inhibition in vivo means the relative decrease from the control value, in per cent. Low readings indicate a weak effect, high ones a strong effect. For orientation: ED50 means the dose at which the effect has come halfway, by size or by number of responders.

SMILES strings stand for the structures.

Common to all, as to format: functional
For experiment [1], the system named is Rattus norvegicus. As to the kind of experiment: Inhibition of carrageenan edema in rats was determined after peroral administration of 100 mg/kg. Particulars: route oral. In outline:
(§1)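 Male Wistar rats (150–175 g) dosed orally, in mg/kg, as a suspension in 0.5% carboxymethylcellulose (1 mL/kg), 1 h before subplantar injection of 0.1 mL of 1% Type 402 carrageenin. Paw edema measured by electronic plethysmography at 3 h. Swelling (3 h minus 0 h) per rat; treated-group mean expressed as percent of vehicle-control mean.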
In general terms: In the carrageenan paw model, swelling and tenderness develop within hours.

The test system of experiment [2] is Rattus norvegicus. As to the kind of experiment: Nonnarcotic analgesic effect was determined after peroral administration in rats. To be noted: po, read-out: MED.
The subject of experiment [3] is Rattus norvegicus. Nature of the experiment: Bronchoconstrictor effect of bradykinin was determined after intravenous administration in rats.
For experiment [4], the species on record is Rattus norvegicus. Nature of the experiment: Inhibition of the development of adjuvant-induced polyarthritis in rats was determined.
Experiment [5] deals with Rattus norvegicus. Nature of the experiment: Inhibition of carrageenan edema in normal rats was determined after peroral administration. Particulars: po. In short, it runs like this: as §1
Experiment [6] deals with Rattus norvegicus. As to the kind of experiment: Inhibition of carrageenan edema in adrenalectomized rats was determined after peroral administration. Particulars: po. In short, it runs like this:
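Carrageenin paw edema run as in intact rats, but male Wistar rats were bilaterally adrenalectomized under ether and allowed 7 days to recover. They drank 1.0% NaCl plus 2.5% dextrose and ate standard chow. Oral dosing in 0.5% CMC 1 h before subplantar 1% carrageenin. Plethysmographic swelling at 3 h, as percent of vehicle-treated controls.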

The subject of experiment [7] is Rattus norvegicus. Nature of the experiment: Nonnarcotic analgesic effect was determined after peroral administration in rats. Particulars: po, read-out: MED.
Experiment [8] relates to Rattus norvegicus. As to the kind of experiment: Bronchoconstrictor effect of bradykinin was determined after intravenous administration in rats.

In turn, `COc1cccc(-c2nc(=O)n(C(C)C)c3cc4c(cc23)OCO4)c1` displayed an inhibition in vivo at 100 mg/kg with Rattus norvegicus [1] of 12%.
On to `CC(C)n1c(=O)nc(-c2ccc(OCc3ccccc3)cc2)c2cc3c(cc21)OCO3`, for which 100 mg/kg produced 17% inhibition in vivo in the experiment on Rattus norvegicus [1].
For `CC(C)n1c(=O)nc(-c2ccccc2[N+](=O)[O-])c2cc3c(cc21)OCO3`, the ED50 with Rattus norvegicus [1] was 39 mg/kg.
`CC(C)n1c(=O)nc(-c2cccc(F)c2)c2cc3c(cc21)OCO3`: the minimal effective dose with Rattus norvegicus [2] stood at 11 mg/kg. In addition, the median effective dose (ED50) in the experiment with Rattus norvegicus [3] came to 0.05 mg/kg; in the experiment filed under Rattus norvegicus [4], 9 mg/kg; in the experiment with Rattus norvegicus [5] it was 9 mg/kg; with Rattus norvegicus [6], 14 mg/kg; with Rattus norvegicus [1] it was 9 mg/kg.
With `CC(C)n1c(=O)nc(-c2ccc3c(c2)OCO3)c2cc3c(cc21)OCO3`, in the experiment with Rattus norvegicus [1], the inhibition in vivo at 100 mg/kg worked out at 21%.
As for `Cc1ccc2c(-c3ccccc3)nc(=O)n(C(C)C)c2c1` [PROQUAZONE], the minimal effective dose in the experiment with Rattus norvegicus [7] was 1 mg/kg. In addition, the ED50 in the experiment filed under Rattus norvegicus [4] amounted to 1 mg/kg; in the experiment on Rattus norvegicus [5] it was 5 mg/kg; in the experiment on Rattus norvegicus [6], 6 mg/kg; in the experiment with Rattus norvegicus [1] it was 5 mg/kg.
Turning to `CCCCC1C(=O)N(c2ccccc2)N(c2ccccc2)C1=O` [PHENYLBUTAZONE], the minimal effective dose with Rattus norvegicus [7] is 9 mg/kg. Besides, the median effective dose (ED50) in the experiment listed under Rattus norvegicus [4] turned out to be 5 mg/kg; in the experiment on Rattus norvegicus [5] it was 25 mg/kg; in the experiment on Rattus norvegicus [6], 30 mg/kg; with Rattus norvegicus [1], 25 mg/kg.
Molecule `CC(C)n1c(=O)nc(-c2ccc(C(=O)O)cc2)c2cc3c(cc21)OCO3` registered an inhibition in vivo at 100 mg/kg in the experiment with Rattus norvegicus [1] of 33%.
The molecule `Cc1ccccc1C1NC(=O)N(C(C)C)c2cc3c(cc21)OCO3` (stereo unspecified) had a 50% effective dose (ED50) with Rattus norvegicus [1] of 50 mg/kg.
`CC(C)n1c(=S)nc(-c2cccc(F)c2)c2cc3c(cc21)OCO3` returned an inhibition in vivo at 100 mg/kg in the experiment on Rattus norvegicus [1] of 36%.
`CC(C)n1c(=O)nc(-c2ccc(F)cc2)c2cc3c(cc21)OCO3`: the minimal effective dose in the experiment with Rattus norvegicus [2] is 4 mg/kg. Besides, the ED50 came out at 6 mg/kg in the experiment filed under Rattus norvegicus [4]; 8 mg/kg in the experiment with Rattus norvegicus [5]; 20 mg/kg in the experiment with Rattus norvegicus [6]; 8 mg/kg in the experiment with Rattus norvegicus [1]; 0.17 mg/kg in the experiment with Rattus norvegicus [8].
`CC(C)n1c(=S)nc(-c2cccc([N+](=O)[O-])c2)c2cc3c(cc21)OCO3` displayed an inhibition in vivo at 100 mg/kg in the experiment on Rattus norvegicus [1] of 0%.
On to `CC(C)n1c(=S)nc(-c2ccc(F)cc2)c2cc3c(cc21)OCO3`, for which testing at 100 mg/kg in the experiment with Rattus norvegicus [1] gave an inhibition in vivo of 49%.
`CC(C)n1c(=O)nc(-c2cccc([N+](=O)[O-])c2)c2cc3c(cc21)OCO3` registered an inhibition in vivo at 100 mg/kg in the experiment on Rattus norvegicus [1] of 28%.
As for `COc1ccc2c(c1)c(CC(=O)O)c(C)n2C(=O)c1ccc(Cl)cc1` [INDOMETHACIN], the minimal effective dose in the experiment on Rattus norvegicus [7] came out at 4 mg/kg. In addition, the ED50 in the experiment listed under Rattus norvegicus [4] turned out to be 0.1 mg/kg; in the experiment with Rattus norvegicus [5] it was 5 mg/kg; in the experiment on Rattus norvegicus [6], 6 mg/kg; in the experiment on Rattus norvegicus [1] it was 5 mg/kg.
On to `Cc1ccccc1-c1nc(=O)n(C(C)C)c2cc3c(cc12)OCO3`, for which the ED50 with Rattus norvegicus [1] worked out at 65 mg/kg.
Consider `Cc1ccc(-c2nc(=O)n(C(C)C)c3cc4c(cc23)OCO4)cc1`, for which, in the experiment with Rattus norvegicus [1], the inhibition in vivo at 100 mg/kg was 22%.
As to `CC(C)n1c(=S)nc(-c2ccccc2)c2cc3c(cc21)OCO3`, the ED50 was 6 mg/kg in the experiment filed under Rattus norvegicus [4], 7 mg/kg in the experiment with Rattus norvegicus [5], 7 mg/kg in the experiment on Rattus norvegicus [1] and 0.047 mg/kg in the experiment on Rattus norvegicus [8].
Turning to `CC(C)c1ccc(-c2nc(=S)n(C(C)C)c3cc4c(cc23)OCO4)cc1`, 100 mg/kg produced 10% inhibition in vivo in the experiment with Rattus norvegicus [1].
In the experiment on Rattus norvegicus [1], `CC(C)n1c(=O)nc(-c2ccc(Cl)c(Cl)c2)c2cc3c(cc21)OCO3` returned an inhibition in vivo at 100 mg/kg of 30%.
`CC(C)n1c(=O)nc(-c2ccccc2)c2cc3c(cc21)OCO3`: the minimal effective dose in the experiment on Rattus norvegicus [2] was determined as 50 mg/kg. In addition, the ED50 in the experiment listed under Rattus norvegicus [4] came to 3 mg/kg; in the experiment with Rattus norvegicus [5], 8 mg/kg; in the experiment with Rattus norvegicus [6], 9 mg/kg; with Rattus norvegicus [1] it was 7 mg/kg; with Rattus norvegicus [8], 0.012 mg/kg.
